Our source for the inhibition values is ChEMBL document CHEMBL2424622, “Development of amino-pyrimidine inhibitors of c-Jun N-terminal kinase (JNK): kinase profiling guided optimization of a 1,2,3-benzotriazole lead” (Bioorg Med Chem Lett, 2013).

The target of assay [1] is 5'-AMP-activated protein kinase catalytic subunit alpha-1 (Homo sapiens) (UniProt Q13131). The experiment in a line: Competitive binding affinity to AMPKalpha1 (unknown origin) at 10 uM in presence of ATP relative to control.
The target of assay [2] is T1, Serine/threonine-protein kinase Nek2 (Homo sapiens) (UniProt P51955).
T1 sequence (whole entry): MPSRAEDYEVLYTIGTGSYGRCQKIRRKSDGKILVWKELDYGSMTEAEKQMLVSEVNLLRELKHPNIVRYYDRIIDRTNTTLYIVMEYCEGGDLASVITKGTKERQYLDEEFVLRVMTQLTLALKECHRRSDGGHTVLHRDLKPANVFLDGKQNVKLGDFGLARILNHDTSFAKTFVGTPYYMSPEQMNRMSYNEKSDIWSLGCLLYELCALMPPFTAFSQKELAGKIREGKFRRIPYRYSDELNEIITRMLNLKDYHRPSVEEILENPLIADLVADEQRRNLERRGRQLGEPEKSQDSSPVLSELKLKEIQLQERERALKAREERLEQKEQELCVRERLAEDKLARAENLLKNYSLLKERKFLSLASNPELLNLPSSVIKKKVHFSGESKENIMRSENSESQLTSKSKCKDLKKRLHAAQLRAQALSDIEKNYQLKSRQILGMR
The experiment in a line: Competitive binding affinity to NEK2 (unknown origin) at 10 uM in presence of ATP relative to control. In short, it runs like this:
(§1)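 In vitro ATP-site competition binding assay across a diverse panel of 128 kinases, with compound tested at a single concentration. Kinase selectivity scores (S15) were calculated from the panel profiles.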

Assay [3] addresses RAF proto-oncogene serine/threonine-protein kinase (Homo sapiens) (UniProt P04049). As to the kind of experiment: Competitive binding affinity to RAF1 (unknown origin) at 10 uM in presence of ATP relative to control. In short, it runs like this: as §1
Assay [4] concerns the target Tyrosine-protein kinase Blk (Homo sapiens) (UniProt P51451). As to the kind of experiment: Competitive binding affinity to BLK (unknown origin) at 10 uM in presence of ATP relative to control.
The target of assay [5] is Mitogen-activated protein kinase 8 (Homo sapiens, UniProt P45983). The experiment in a line: Competitive binding affinity to JNK1 (unknown origin) at 10 uM in presence of ATP relative to control. The method in brief:
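In vitro ATP-site competition binding assay across a diverse panel of 128 kinases, with each compound tested at a single concentration. Kinase binding is expressed relative to control.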

Assay [6] has as its target Mitogen-activated protein kinase 1 (Homo sapiens, UniProt P28482). As to the kind of experiment: Competitive binding affinity to ERK2 (unknown origin) at 10 uM in presence of ATP relative to control. The method in brief: (§2)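 In vitro ATP-site competition binding assay, part of profiling against a diverse panel of 128 kinases. Each compound was tested at a single concentration of 10 µM. Kinome selectivity was summarized as S15 selectivity scores.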

In assay [7] the test system is Serine/threonine-protein kinase B-raf (Homo sapiens), P15056 [V600E]. The experiment in a line: Competitive binding affinity to BRAF V600E mutant (unknown origin) at 10 uM in presence of ATP relative to control.
The target of assay [8] is T2, Cytoplasmic tyrosine-protein kinase BMX (Homo sapiens) (UniProt P51813).
T2 sequence (whole entry): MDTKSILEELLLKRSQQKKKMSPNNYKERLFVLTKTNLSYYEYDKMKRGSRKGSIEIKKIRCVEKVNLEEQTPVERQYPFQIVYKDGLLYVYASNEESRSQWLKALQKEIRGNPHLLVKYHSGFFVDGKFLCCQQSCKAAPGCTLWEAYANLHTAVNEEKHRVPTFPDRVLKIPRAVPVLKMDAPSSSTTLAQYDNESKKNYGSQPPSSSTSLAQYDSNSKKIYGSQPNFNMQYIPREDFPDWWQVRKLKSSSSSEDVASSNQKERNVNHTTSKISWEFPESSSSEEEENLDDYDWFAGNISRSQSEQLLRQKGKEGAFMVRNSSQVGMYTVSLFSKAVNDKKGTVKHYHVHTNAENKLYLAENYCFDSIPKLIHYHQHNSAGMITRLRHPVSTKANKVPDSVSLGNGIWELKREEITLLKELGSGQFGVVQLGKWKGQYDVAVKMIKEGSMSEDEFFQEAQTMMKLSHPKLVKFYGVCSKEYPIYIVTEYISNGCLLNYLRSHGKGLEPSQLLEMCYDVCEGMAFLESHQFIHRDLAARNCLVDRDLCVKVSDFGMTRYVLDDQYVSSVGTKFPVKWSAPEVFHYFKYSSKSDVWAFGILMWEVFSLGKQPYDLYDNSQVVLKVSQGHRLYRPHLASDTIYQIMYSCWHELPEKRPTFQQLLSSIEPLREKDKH
The experiment in a line: Competitive binding affinity to BMX (unknown origin) at 10 uM in presence of ATP relative to control.

Assay [9] addresses T3, Ephrin type-B receptor 4 (Homo sapiens) (UniProt P54760).
T3 sequence (whole entry): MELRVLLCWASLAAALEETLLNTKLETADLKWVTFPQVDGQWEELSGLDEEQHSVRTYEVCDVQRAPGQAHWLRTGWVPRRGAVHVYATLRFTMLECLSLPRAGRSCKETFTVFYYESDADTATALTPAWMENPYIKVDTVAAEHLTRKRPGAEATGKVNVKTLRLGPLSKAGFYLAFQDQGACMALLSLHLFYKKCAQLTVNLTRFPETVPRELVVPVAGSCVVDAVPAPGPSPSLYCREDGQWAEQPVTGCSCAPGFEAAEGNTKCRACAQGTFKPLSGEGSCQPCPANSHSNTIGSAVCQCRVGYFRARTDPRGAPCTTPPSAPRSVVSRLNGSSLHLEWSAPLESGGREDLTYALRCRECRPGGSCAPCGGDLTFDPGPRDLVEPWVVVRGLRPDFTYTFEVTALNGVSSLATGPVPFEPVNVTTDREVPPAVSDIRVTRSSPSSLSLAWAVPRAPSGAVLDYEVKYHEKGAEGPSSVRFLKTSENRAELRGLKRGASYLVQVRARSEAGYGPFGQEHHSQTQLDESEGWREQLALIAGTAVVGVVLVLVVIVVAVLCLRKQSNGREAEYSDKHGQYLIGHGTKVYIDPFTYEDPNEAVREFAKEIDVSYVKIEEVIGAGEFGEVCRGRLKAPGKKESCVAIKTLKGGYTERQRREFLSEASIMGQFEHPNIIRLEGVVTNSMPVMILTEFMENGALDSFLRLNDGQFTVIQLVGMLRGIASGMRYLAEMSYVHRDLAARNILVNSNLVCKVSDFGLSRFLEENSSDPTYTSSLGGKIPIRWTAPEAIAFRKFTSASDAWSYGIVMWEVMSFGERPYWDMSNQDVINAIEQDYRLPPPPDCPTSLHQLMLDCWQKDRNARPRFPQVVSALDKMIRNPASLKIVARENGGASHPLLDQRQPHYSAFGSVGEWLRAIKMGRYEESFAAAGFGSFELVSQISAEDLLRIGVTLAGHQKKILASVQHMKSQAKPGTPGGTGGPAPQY
As to the kind of experiment: Competitive binding affinity to EPHB4 (unknown origin) at 10 uM in presence of ATP relative to control. In short, it runs like this:
as §2

Assay [10] deals with Calcium/calmodulin-dependent protein kinase type II subunit delta (Homo sapiens) (UniProt Q13557). As to the kind of experiment: Competitive binding affinity to CAMK2D (unknown origin) at 10 uM in presence of ATP relative to control.

For orientation: inhibition means the drop in the measured response relative to a control, in per cent.

SMILES strings stand for the structures.

RAF proto-oncogene serine/threonine-protein kinase (Homo sapiens), sequence (P04049 whole entry): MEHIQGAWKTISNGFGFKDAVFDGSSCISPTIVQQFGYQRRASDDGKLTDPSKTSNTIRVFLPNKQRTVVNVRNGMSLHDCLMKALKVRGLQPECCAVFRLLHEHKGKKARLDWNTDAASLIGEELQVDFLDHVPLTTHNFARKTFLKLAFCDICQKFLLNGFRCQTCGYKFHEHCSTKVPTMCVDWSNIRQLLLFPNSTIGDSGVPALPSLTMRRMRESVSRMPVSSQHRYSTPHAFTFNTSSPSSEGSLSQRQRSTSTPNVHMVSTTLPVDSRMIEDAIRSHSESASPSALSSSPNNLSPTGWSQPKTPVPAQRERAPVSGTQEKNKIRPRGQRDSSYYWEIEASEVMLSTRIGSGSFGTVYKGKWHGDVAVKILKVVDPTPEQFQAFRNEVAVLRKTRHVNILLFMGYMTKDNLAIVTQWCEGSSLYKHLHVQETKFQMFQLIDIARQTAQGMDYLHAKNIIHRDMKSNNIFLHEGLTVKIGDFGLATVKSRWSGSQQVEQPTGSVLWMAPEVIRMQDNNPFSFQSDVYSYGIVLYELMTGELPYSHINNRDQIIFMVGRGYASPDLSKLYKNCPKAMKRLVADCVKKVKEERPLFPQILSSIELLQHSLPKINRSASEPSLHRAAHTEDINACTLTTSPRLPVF
Mitogen-activated protein kinase 8, sequence (P45983 whole entry): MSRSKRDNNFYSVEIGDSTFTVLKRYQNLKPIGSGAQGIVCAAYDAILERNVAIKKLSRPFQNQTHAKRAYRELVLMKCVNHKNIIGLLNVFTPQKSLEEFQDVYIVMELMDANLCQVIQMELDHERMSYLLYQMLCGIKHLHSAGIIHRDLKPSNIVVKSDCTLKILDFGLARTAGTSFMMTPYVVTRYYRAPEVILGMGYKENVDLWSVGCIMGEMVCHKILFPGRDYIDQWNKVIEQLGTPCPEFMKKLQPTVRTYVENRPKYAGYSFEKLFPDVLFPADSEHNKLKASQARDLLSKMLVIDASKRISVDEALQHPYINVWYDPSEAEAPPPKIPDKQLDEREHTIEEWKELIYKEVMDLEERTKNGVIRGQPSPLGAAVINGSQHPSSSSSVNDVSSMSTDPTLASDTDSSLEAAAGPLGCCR
Mitogen-activated protein kinase 1, sequence (P28482 whole entry): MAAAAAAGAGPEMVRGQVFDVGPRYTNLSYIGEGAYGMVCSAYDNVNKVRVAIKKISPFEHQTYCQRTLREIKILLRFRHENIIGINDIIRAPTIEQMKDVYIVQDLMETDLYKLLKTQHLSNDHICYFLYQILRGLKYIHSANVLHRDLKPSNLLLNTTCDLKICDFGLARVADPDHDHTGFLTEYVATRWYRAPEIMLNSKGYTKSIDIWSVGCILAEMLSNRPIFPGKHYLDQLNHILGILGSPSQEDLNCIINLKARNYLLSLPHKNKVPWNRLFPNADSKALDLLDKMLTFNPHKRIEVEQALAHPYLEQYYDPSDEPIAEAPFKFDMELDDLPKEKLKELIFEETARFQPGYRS
Serine/threonine-protein kinase B-raf (Homo sapiens), P15056 [V600E], sequence (P15056 whole entry V600E): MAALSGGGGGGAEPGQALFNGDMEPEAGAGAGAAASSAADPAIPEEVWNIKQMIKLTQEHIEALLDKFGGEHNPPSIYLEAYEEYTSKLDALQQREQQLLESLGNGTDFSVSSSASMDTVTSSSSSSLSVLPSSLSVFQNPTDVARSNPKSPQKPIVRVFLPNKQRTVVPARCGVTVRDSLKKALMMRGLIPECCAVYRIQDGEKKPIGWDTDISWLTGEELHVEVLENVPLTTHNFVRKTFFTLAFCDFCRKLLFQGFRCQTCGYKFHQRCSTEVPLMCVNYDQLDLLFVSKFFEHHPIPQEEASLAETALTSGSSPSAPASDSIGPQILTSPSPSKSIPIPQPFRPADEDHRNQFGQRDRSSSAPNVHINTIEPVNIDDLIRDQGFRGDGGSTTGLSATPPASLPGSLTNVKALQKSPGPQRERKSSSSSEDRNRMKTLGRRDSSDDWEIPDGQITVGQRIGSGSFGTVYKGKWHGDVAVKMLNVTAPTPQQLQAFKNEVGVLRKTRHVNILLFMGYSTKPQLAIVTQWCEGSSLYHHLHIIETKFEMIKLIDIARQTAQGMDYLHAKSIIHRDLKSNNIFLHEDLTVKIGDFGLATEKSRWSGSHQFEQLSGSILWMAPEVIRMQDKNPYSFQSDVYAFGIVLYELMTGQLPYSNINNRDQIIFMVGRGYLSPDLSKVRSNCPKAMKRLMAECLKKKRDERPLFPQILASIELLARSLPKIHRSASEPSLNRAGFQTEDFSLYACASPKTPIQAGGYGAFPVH
Tyrosine-protein kinase Blk (Homo sapiens), sequence (P51451 2-505 limits assumed): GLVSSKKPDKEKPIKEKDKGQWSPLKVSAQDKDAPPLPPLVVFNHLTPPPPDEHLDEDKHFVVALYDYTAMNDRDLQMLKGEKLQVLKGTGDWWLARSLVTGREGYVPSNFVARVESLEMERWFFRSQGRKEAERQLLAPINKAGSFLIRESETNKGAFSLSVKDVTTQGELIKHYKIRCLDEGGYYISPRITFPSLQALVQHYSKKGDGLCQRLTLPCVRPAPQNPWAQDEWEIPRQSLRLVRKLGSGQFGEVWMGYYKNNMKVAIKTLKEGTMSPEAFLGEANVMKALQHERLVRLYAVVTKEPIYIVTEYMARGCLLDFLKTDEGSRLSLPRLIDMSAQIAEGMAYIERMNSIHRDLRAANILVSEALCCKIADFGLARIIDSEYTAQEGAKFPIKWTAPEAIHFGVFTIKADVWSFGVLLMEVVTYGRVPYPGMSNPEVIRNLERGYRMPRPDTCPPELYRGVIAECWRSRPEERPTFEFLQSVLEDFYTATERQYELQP
Calcium/calmodulin-dependent protein kinase type II subunit delta (Homo sapiens), sequence (Q13557 whole entry): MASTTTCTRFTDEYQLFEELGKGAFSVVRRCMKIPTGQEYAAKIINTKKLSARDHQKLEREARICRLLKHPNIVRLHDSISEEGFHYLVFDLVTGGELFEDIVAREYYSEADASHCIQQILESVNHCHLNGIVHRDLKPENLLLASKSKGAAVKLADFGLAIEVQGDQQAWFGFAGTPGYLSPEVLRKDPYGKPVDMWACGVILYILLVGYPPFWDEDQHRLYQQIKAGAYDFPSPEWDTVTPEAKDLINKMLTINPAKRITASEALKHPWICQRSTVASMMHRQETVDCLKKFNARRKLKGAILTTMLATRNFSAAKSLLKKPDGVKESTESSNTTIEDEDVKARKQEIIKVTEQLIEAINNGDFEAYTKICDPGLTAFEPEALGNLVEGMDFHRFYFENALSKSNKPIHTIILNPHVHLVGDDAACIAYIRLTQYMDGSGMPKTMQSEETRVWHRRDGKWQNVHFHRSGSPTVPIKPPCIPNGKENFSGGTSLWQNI
5'-AMP-activated protein kinase catalytic subunit alpha-1 (Homo sapiens), sequence (Q13131 whole entry, looked up): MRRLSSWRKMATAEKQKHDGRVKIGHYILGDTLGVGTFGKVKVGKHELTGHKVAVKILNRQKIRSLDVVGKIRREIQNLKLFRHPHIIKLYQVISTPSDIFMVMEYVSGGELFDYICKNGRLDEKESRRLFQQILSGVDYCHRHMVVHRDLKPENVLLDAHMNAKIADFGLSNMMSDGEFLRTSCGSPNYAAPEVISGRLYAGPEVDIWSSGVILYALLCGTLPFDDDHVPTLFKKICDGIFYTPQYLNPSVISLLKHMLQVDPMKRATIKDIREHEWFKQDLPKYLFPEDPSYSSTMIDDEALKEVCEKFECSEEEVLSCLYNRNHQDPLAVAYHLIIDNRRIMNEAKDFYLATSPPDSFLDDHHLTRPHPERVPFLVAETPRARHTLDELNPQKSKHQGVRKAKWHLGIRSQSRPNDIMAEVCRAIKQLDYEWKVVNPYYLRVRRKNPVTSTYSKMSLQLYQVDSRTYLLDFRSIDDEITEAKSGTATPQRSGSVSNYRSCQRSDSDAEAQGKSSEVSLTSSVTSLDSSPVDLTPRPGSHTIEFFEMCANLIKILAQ

Take `O[C@H]1CC[C@H](Nc2nccc(-n3ccc4ccccc43)n2)CC1`: the inhibition is less than 50% in assay [1]; less than 50% in assay [2]; less than 50% in [3]; less than 50% in assay [4]; 98% in assay [5]; less than 50% in [6]. Further, the inhibition in [7] was less than 50%; in [8], less than 50%; in assay [9] it was less than 50%; in assay [10], 85%.
For the compound `O[C@H]1CC[C@H](Nc2nccc(-n3nnc4ccccc43)n2)CC1`, the inhibition is less than 50% in [1]; less than 50% in [2]; less than 50% in [3]; 88% in assay [4]; 99% in assay [5]; less than 50% in assay [6]. Moreover, the inhibition was less than 50% in assay [7], less than 50% in [8], less than 50% in assay [9] and 74% in assay [10].
For the compound `CS(=O)(=O)CCCOc1cccc2c1ccn2-c1ccnc(N[C@H]2CC[C@H](C(=O)N3CCC(O)CC3)CC2)n1`, the inhibition in [5] and in assay [6] was greater than 85% in each case.
Take `O=C([C@H]1CC[C@H](Nc2nccc(-n3nnc4ccccc43)n2)CC1)N1CCOCC1`: the inhibition in [1] is less than 50%; in assay [2], less than 50%; in [3], less than 50%; in [4], 93%; in assay [5] it was 100%; in [6], 86%. Besides, the inhibition in assay [7], in assay [8], in assay [9] and in assay [10] was less than 50% in each case.
As for `O[C@H]1CC[C@H](Nc2nccc(-n3ncc4ccccc43)n2)CC1`, the inhibition is less than 50% in assay [1]; less than 50% in assay [2]; less than 50% in [3]; less than 50% in assay [4]; 99% in assay [5]; less than 50% in [6]. Moreover, the inhibition in assay [7] was less than 50%; in assay [8] it was less than 50%; in assay [9], less than 50%; in [10], 93%.
As to `O[C@H]1CC[C@H](Nc2nccc(-c3n[nH]c4ccccc34)n2)CC1`, the inhibition is 92% in assay [1]; less than 50% in [2]; less than 50% in assay [3]; 92% in assay [4]; 100% in assay [5]; 82% in [6]. For the same compound, the inhibition in assay [7] was less than 50%; in [8] it was less than 50%; in [9] it was 100%; in [10] it was 91%.
As for `N[C@H]1CC[C@H](Nc2nccc(-n3nnc4ccccc43)n2)CC1`, the inhibition was 86% in [1]; less than 50% in assay [2]; less than 50% in assay [3]; 99% in assay [4]; 99% in assay [5]; less than 50% in [6]. The inhibition was less than 50% in assay [7], less than 50% in assay [8], less than 50% in assay [9] and 83% in assay [10].
